Activity calls are given as the source filed them. The calls are words filed in the database; no cut-off is given here.

Sequence of Ephrin type-A receptor 2 (Homo sapiens) (P29317 whole entry): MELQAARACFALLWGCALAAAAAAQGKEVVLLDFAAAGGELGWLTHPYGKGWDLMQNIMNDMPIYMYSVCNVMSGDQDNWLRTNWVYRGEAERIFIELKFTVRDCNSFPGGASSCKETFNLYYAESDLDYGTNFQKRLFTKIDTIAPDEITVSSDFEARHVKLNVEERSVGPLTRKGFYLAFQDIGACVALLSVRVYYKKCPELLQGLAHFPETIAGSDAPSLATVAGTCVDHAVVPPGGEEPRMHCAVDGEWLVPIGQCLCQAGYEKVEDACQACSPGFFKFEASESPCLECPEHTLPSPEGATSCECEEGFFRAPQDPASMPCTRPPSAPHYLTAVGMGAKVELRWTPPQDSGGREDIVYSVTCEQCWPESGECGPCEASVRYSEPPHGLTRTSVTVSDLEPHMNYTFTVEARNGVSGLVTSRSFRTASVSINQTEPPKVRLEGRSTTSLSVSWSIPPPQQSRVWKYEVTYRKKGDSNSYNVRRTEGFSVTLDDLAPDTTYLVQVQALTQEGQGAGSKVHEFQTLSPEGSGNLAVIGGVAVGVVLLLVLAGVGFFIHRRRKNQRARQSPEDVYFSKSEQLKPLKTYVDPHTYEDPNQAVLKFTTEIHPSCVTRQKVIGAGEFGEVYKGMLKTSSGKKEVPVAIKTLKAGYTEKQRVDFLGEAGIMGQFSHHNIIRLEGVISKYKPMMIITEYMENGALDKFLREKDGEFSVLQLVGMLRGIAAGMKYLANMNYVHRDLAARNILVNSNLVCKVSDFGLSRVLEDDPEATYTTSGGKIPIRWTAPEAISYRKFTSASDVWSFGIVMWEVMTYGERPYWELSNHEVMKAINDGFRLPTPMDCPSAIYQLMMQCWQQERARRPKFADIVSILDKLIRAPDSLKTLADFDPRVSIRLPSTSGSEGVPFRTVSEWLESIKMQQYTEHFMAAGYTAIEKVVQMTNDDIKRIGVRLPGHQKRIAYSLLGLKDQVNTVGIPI

The subject of one experiment is MDA-MB-231. The experiment can be described thus: Anticlonogenic activity against human MDA-MB-231 cells up to 10 uM after 14 days by crystal violet staining-based assay. It counts as functional, cell-based. In short, it runs like this: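 Parental MDA-MB-231 cells, 1000/well, cultured 24 h, then exposed to 0, 0.08, 0.4, 2 or 10 µM compound in 0.5% DMSO for 14 days. Colonies were fixed in 4% paraformaldehyde, rinsed in 20% methanol and stained with 0.5% crystal violet. Three independent experiments.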
In the case of `COc1cc2nc(N3CCN(C(=O)Cc4ccc(OCc5ccccc5)cc4)CC3)nc(N)c2cc1OC`, the outcome was Active. Still for that read-out and setting: the value for `CCCCCC(=O)N1CCN(c2nc(N)c3cc(OC)c(OC)cc3n2)CC1` was “Active”. Still for that read-out and setting: the value for `COc1cc2nc(N3CCN(C(=O)CCCCCCCCCCC(=O)N4CCN(c5nc(N)c6cc(OC)c(OC)cc6n5)CC4)CC3)nc(N)c2cc1OC` was “Active”.

Another experiment concerns the target Ephrin type-A receptor 2 (Homo sapiens) (UniProt P29317). The experiment can be described thus: Agonist activity against EphA2 (unknown origin) overexpressed in MDA-MB-231-A2 cells assessed as increase in phosphorylated EphA2 levels at 2 to 50 uM after 30 mins by immunoprecipitation and immunoblot assay relative to 50 uM doxazosin. The class given is cell-based. The gist of the method: (§1)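 MDA-MB-231 cells stably overexpressing EphA2 (kept in 1 µg/ml puromycin) were plated at 100,000 cells/well, grown 24 h, then treated 30 min with compound (2, 10, 50 µM; DMSO stock at 200× final, 0.5% DMSO vehicle). Lysates in modified RIPA were immunoprecipitated with ephrin-A1-Fc on Protein G beads. Blots were probed for pEphA/B and EphA2, and pEphA2/total EphA2 was quantified by band densitometry.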
For orientation: In western blotting, separated proteins are transferred to a membrane and probed.
As for `COc1cc2nc(N3CCN(C(=O)c4ccc(Br)cc4)CC3)nc(N)c2cc1OC`, the result was Active.

As to `COc1ccc(CC(=O)N2CCN(c3nc(N)c4cc(OC)c(OC)cc4n3)CC2)cc1`, the outcome was Active. Take `COc1cc2nc(N3CCN(C(=O)Cc4ccc(OCc5ccccc5)cc4)CC3)nc(N)c2cc1OC`: the result was Active. Consider `COc1cc2nc(N3CCN(C(=O)c4cccs4)CC3)nc(N)c2cc1OC`, for which the result was inactive. On the same count and under the same terms, as for `CSc1ccc(C(=O)N2CCN(C(=O)c3ccc(SC)cc3)CC2)cc1`, the entry is “inactive”; as for `CCCC(=O)N1CCN(c2nc(N)c3cc(OC)c(OC)cc3n2)CC1`, “inactive”; as for `COc1cc2nc(N3CCN(C(=O)Cc4ccc(OCc5ccccc5)cc4)CC3)nc(N3CCCC3)c2cc1OC`, “inactive”.

In the case of `COc1cc2nc(N3CCN(C(=O)c4ccc(I)cc4)CC3)nc(N)c2cc1OC`, the result was Active. For `COc1cc2nc(N3CCN(C(=O)C4CCCCC4)CC3)nc(N)c2cc1OC`, the outcome was inactive. Take `COc1ccc(C(=O)N2CCN(c3nc(N)c4cc(OC)c(OC)cc4n3)CC2)cc1`: the outcome was inactive.

Regarding `COc1cc2nc(N3CCN(C(C)=O)CC3)nc(N)c2cc1OC`, the outcome was inactive. For the compound `CCOc1cc2nc(N3CCN(C(=O)Cc4ccc(OCc5ccccc5)cc4)CC3)nc(N)c2cc1OCC`, the result was inactive. On to `CCc1ccc(C(=O)N2CCN(c3nc(N)c4cc(OC)c(OC)cc4n3)CC2)cc1`, for which the result was Active. The same measure, in the same setting: the value for `COc1cc2nc(N3CCN(C(=O)Cc4ccc5ccccc5c4)CC3)nc(N)c2cc1OC` was “Active”. `COc1cc2nc(N3CCN(C(=O)C(C)c4ccccc4)CC3)nc(N)c2cc1OC` (centres undefined): the result was Active.

As for `COc1cccc(CC(=O)N2CCN(c3nc(N)c4cc(OC)c(OC)cc4n3)CC2)c1`, the outcome was Active.

Take `COc1cc2nc(N3CCN(C(=O)c4ccc(-c5ccccc5)cc4)CC3)nc(N)c2cc1OC`: the outcome was Active. The same measure, in the same setting: as for `CCC(=O)N1CCN(c2nc(N)c3cc(OC)c(OC)cc3n2)CC1`, the entry is “inactive”; as for `COc1cc2nc(N3CCN(C(=O)C4COc5ccccc5O4)CC3)nc(NC(C)=O)c2cc1OC` (centres undefined), “inactive”; as for `COc1ccc(C(=O)N2CCN(C(=O)c3ccc(OC)cc3)CC2)cc1`, “inactive”. Same read-out and setting: the value for `COc1cc2nc(N3CCN(C(=O)c4ccc5ccccc5c4)CC3)nc(N)c2cc1OC` was “Active”; that for `COc1cc2nc(N3CCN(C(=O)c4ccc(Cl)c([N+](=O)[O-])c4)CC3)nc(N)c2cc1OC` was “inactive”. Same read-out and setting: as for `COc1cc2nc(N3CCN(C(=O)c4ccno4)CC3)nc(N)c2cc1OC`, the entry is “inactive”; as for `COc1cc2nc(N3CCN(C(=O)Cc4ccc(OCc5ccccc5)cc4)CC3)nc(NC(C)=O)c2cc1OC`, “inactive”; as for `COc1cc2nc(N3CCN(C(=O)c4ccncc4)CC3)nc(N)c2cc1OC`, “inactive”.

As to `COc1cc2nc(N3CCN(C(=O)Cc4ccc(OCc5ccccc5)cc4)CC3)nc(N3CCCCC3)c2cc1OC`, the result was inactive.

Take `COc1cc2nc(N3CCN(C(=O)c4ccc5c(c4)OCO5)CC3)nc(N)c2cc1OC`: the outcome was Active. Turning to `COc1cc2nc(N3CCN(C(=O)c4ccco4)CC3)nc(N)c2cc1OC`, the outcome was inactive.

Consider `COc1cc2nc(N3CCN(C(=O)c4ccccn4)CC3)nc(N)c2cc1OC`, for which the outcome was inactive. On the same count and under the same terms, the value for `CCCCCC(=O)N1CCN(c2nc(N)c3cc(OC)c(OC)cc3n2)CC1` was “inactive”; that for `COc1cc2nc(N3CCN(C(=O)CCCCCCCCCCC(=O)N4CCN(c5nc(N)c6cc(OC)c(OC)cc6n5)CC4)CC3)nc(N)c2cc1OC` was “Active”.

On to `COc1cc2nc(N3CCN(C(=O)CCCCC(=O)N4CCN(c5nc(N)c6cc(OC)c(OC)cc6n5)CC4)CC3)nc(N)c2cc1OC`, for which the outcome was inactive. Still for that read-out and setting: as for `COc1cc2nc(N3CCN(C(=O)Cc4ccccc4)CC3)nc(N)c2cc1OC`, the entry is “Active”.

The target is the same in a further experiment. The experiment can be described thus: Agonist activity against EphA2 (unknown origin) overexpressed in MDA-MB-231-A2 cells assessed as increase in phosphorylated EphA2 levels at 50 uM after 30 mins by immunoprecipitation and immunoblot assay. It counts as cell-based. The gist of the method: as §1
As for `COc1cc2nc(N3CCN(C(=O)CCCCCCCCCCC(=O)N4CCN(c5nc(N)c6cc(OC)c(OC)cc6n5)CC4)CC3)nc(N)c2cc1OC`, the result was Active.

The target is the same in a further experiment. The experiment can be described thus: Binding affinity to EphA2 in human MDA-MB-231 cells assessed as induction of EphA2 receptor internalization at 50 uM after 1 hr by immunofluorescence microscopy. The class given is cell-based. The gist of the method:
(§2)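 MDA-MB-231 cells on fibronectin-coated coverslips, 24–48 h after seeding, treated 1 h with compound (0.4–50 µM) in 0.5% DMSO. Cells were then PFA-fixed on ice, permeabilized with NP-40 and immunostained with anti-EphA2 (D7) plus Alexa Fluor 488 secondary, with DAPI counterstain. Surface versus intracellular EphA2 was judged by fluorescence microscopy. Three independent repeats.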
On to `COc1cc2nc(N3CCN(C(=O)C4COc5ccccc5O4)CC3)nc(N)c2cc1OC` (centres undefined), for which the result was Active.

For another experiment the target is unchanged. In words: Binding affinity to EphA2 in human MDA-MB-231 cells assessed as induction of EphA2 receptor internalization at 0.4 uM after 1 hr by immunofluorescence microscopy. It counts as cell-based. The gist of the method:
as §2
For the compound `COc1cc2nc(N3CCN(C(=O)CCCCCCCCCCC(=O)N4CCN(c5nc(N)c6cc(OC)c(OC)cc6n5)CC4)CC3)nc(N)c2cc1OC`, the result was Active.

(Values after ChEMBL document CHEMBL4138162, “Design and synthesis of small molecule agonists of EphA2 receptor” (Eur J Med Chem, 2018).)
